# Only some compounds are listed: those with a hit (about 1.8% of all), similar ones and a draw of the others.
# MT1-MMP act inh: MT1-MMP (human) activation inhibition; HT1080 RFP-PRO-GFP cells, GFP/RFP ratio fluorescence, overnight; percent of plate control window, DMSO zero; AID 651647; 360,000 compounds, 0.061% hits; P50281; GFP/RFP ratio change, % at 20 µM;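 active = GFP/RFP ratio change of at least 30% with cell ATP level not reduced by more than half and red fluorescence within 50% of control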
#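 Test system: HT1080 RFP-PRO-GFP cells; Benchmarks: DMSO and RFP-L50D-GFP cell wells; Timing: cells overnight before dosing, compound overnight, 37 °C, 5% CO2; Compound: one 20 µM compound dose with 1% DMSO; Read-out: GFP/RFP fluorescence ratio.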
# bovine MsrA act: activates bovine MsrA enzyme; 360,000 compounds, 0.3% hits; purified bovine MsrA, absorbance read-out; activation, % at 10.6 µM; in the data active = activation above about 7.5%;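 note: 0% = vehicle and 100% = reference activator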
# SKN-1 inh: blocks SKN-1 activity in C. elegans; C. elegans VP596 Pgst-4::GFP/RFP ratio, acrylamide-induced, 24 h; AID 624304; 360,000 compounds, 0.49% hits; inhibition, % at 21.8 µM;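 active = interference check ratio from 0.5 to 1.5 plus GFP to RFP signal ratio inhibition reaching or exceeding a fixed threshold, cut at about 30% in these data, passing the limit was not always enough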
# DAGLB inh: diacylglycerol lipase beta (human) inhibition. inhibition, % at 5.17 µM. Q8NCG7. 340,000 compounds, 0.059% hits. AID 504411. HEK293T DAGLB membrane lysate, EnzChek fluorogenic substrate; in the data active = inhibition above about 34%;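 note: 0% = enzyme with vehicle and 100% = wells lacking enzyme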
# Target sequence (Q8NCG7 whole entry, looked up): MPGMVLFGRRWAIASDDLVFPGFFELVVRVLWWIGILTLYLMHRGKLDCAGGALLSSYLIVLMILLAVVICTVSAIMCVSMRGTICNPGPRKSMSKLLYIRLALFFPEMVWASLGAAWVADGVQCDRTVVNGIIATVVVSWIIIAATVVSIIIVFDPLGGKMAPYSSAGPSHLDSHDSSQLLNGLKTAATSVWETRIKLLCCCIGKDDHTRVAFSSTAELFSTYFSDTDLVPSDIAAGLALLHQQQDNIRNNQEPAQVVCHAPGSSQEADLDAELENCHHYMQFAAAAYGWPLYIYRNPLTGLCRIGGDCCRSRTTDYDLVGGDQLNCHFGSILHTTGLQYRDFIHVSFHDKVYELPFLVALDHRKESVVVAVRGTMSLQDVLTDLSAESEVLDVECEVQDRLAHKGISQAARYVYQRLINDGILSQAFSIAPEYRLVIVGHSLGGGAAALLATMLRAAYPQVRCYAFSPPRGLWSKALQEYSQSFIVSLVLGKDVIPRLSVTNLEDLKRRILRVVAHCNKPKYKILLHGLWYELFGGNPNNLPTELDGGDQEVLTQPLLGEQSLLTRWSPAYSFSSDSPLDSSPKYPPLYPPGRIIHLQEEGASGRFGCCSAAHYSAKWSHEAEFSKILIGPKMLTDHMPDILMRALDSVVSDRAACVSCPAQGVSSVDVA
# MIN6 prolif: induces beta-cell replication in MIN6 cells. MIN6 cells proliferation, ATPlite luminescence, 48 h; cells starved in 0.2% serum; 100% = growth in 10% serum. AID 2380. 330,000 compounds, 0.29% hits. proliferation, % at 10 µM;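 active = compounds whose signal lies at least 3.5 SD above the mean of all wells on their plate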;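 note: 0% = DMSO-treated cells in low-serum medium and 100% = 10% serum control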
# MsrA inhibitor: inhibitors of bovine MsrA; purified bovine MsrA, absorbance read-out; inhibition, % at 15.5 µM; 360,000 compounds, 0.75% hits; AID 651718; in the data active = inhibition above about 4.5%;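 note: 0% = vehicle wells with enzyme and 100% = reference inhibitor wells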
# * = called active by the depositor; . = no result shown.
SMILES,MT1-MMP act inh,bovine MsrA act,SKN-1 inh,DAGLB inh,MIN6 prolif,MsrA inhibitor
COC(=O)C1=C(C)NC(=O)/C1=C\N(C)C,-6,-8,39*,-6,1,2
COc1ccc(Cc2c(C3CCCCC3)nc3ccc(C)cn23)c(C)c1,.,.,.,.,.,1
O=C(/C=C/c1ccc2c(c1)OCO2)Nc1c(C(=O)O)[nH]c2ccccc12,5,-2,10,8,0,4.7*
O=C1C(Cl)=C(NCCN2CCCCC2)C(=O)c2ccccc21,-20,18*,19,2,-6,.
Cc1cccc(NC(=O)NCCN2CCCCC2)c1,1,2,38*,-4,0,1
CCOC(=O)C1CCN(c2c(NCc3ccc(C(=O)N(C)Cc4ccccc4)cc3)c(=O)c2=O)CC1,1,-2,1,3,-2,-1
Cn1c2ccc(F)cc2c2nc3ccccc3nc21,-8,-2,11,-4,2,2
COc1cccc(NC(=O)N(C)C[C@H]2OCc3cn(nn3)CCCC(=O)N([C@H](C)CO)C[C@@H]2C)c1,.,.,.,.,.,0
COCCn1c(SCC(=O)Nc2cccc(C)c2)nnc1C(C)C,3,-1,37*,0,-3,-1
Nc1[nH]c(C(=O)c2ccccc2)c(-c2cccc3ccccc23)c1C(=O)NC1CCCCC1,.,.,.,.,.,0
N#C/C(=C\c1ccc(F)cc1)c1nc(-c2ccco2)cs1,3,-5,60*,-18,3,-1
NC(=Nc1ccccc1)Nc1ccccc1,-3,-9,-7,-2,3,-1
O=S(=O)(c1ccccc1)c1cnn2c(C(F)(F)F)cc(-c3ccccc3)nc12,-2,-4,3,1,1,0
CCCCc1c(-c2ccccc2OC)ncn1Cc1cccc(F)c1,.,.,.,.,.,0
COc1ccc(CN2C(=O)CS/C2=N/N=C/c2ccccc2)cc1,1,0,53*,.,-4,2
O=C(Nc1nc(-c2ccc(Cl)s2)cs1)c1ccccc1,-21,-3,49*,-22,-3,-1
Oc1ccc(/C=C/c2ccc3ccccc3n2)cc1,-1,-4,25,0,-6,3
COc1ccc(CC(=O)NCc2ccc3c(c2)cc(C)n3C)cc1,.,-10,50*,5,-5,0
COc1ccc2cc(C(=O)c3ccccc3)c(=O)oc2c1,-6,-5,5,0,-2,3
CCOC(=O)c1ccc(Cl)c(NC(=O)c2cccnc2)c1,.,.,.,.,3,.
Cn1c(=Nc2ccc(N3CCOCC3)cc2)ccc2ccccc21,-7,-1,6,-1,-2,2
O=C(Nc1ccccc1)OC[C@@H]1CSCCS(=O)(=O)N1,.,.,.,.,.,0
CCOc1ccccc1N(CC(=O)NCCSc1ccccn1)S(=O)(=O)c1ccccc1,0,-2,13,1,0,-1
CC1CCCCN1Cc1c(O)ccc2c(=O)c(-c3nc4ccccc4s3)c(N)oc12 (stereo not drawn),1,-8,81*,2,-6,3
COc1cc(CNC(C)c2ccccc2)cc(Br)c1OCc1ccccc1 (stereo not drawn),-4,-8,10,-9,-5,-1
SMILES,MT1-MMP act inh,bovine MsrA act,SKN-1 inh,DAGLB inh,MIN6 prolif,MsrA inhibitor
COc1ccc(NC(=O)CN2CCN(Cc3ccc4c(c3)OCO4)CC2)cc1OC,-2,-3,37*,0,-1,0
O=C(O)CC(Cc1ccccc1)(C(=O)O)c1ccccc1 (stereo not drawn),-2,-1,0,-1,-2,0
CC(C)C[C@@H]1COc2cccc(NC3CC3)c2S(=O)(=O)N1,.,.,.,.,.,1
CC1(Cc2cccc(F)c2)C(=O)Nc2ccc(OC(F)(F)F)cc21 (stereo not drawn),-5,-1,26,.,.,0
Cc1cccc(C(=O)N(Cc2cccs2)C2CCS(=O)(=O)C2)c1 (stereo not drawn),-1,-2,36*,0,-1,0
Cc1cc(C)c(S(=O)(=O)NCc2cccs2)cc1C,-3,-3,-9,-5,-2,1
Cc1cc(C(=O)Nc2nnc(-c3ccccc3)s2)no1,-4,-8,9,3,-2,4.6*
Clc1ccccc1-c1nnc(-c2ccccc2Cl)o1,-2,-1,67*,-20,-1,1
CCCNC(=O)COC(=O)C1CCN(S(=O)(=O)c2ccc3c(c2)OCCO3)CC1,0,-1,45*,-1,-4,-1
C=CCSc1n[nH]c(-c2ccccc2)n1,2,-6,15,-2,2,1
CC(C)c1nn2c(=O)cc(CSc3ccccc3NC(=O)c3ccccc3F)nc2s1,1,-10,-11,0,-2,1
CCc1c(-c2cccc(Br)c2)ncn1CCc1ccccc1OC,.,.,.,.,.,0
Cc1cc2oc(=O)cc(CN(C)Cc3ccccc3Cl)c2cc1C,-3,-5,-6,-6,0,-1
Cn1nccc1C(=O)N1CCC(Cc2ccccc2)CC1,0,-2,38*,-3,0,0
CC[C@H](C)[C@H]1CNC(=S)N1CC1CCN(CCCC2CCCC2)CC1,3,1,11,-2,.,0
CCOC(=O)C1C(=O)C=C(C)C(C(=O)OCC)C1c1cccc([N+](=O)[O-])c1 (stereo not drawn),2,1,8,-1,-4,4.6*
Nc1cc2c(cc1Cl)-c1ccccc1C2,-5,-3,49*,1,.,0
Nc1nc2c(ncn2[C@@H]2O[C@H](C(=O)NC3CCCCC3)[C@@H](O)[C@H]2O)c(=O)[nH]1,.,.,.,.,.,0
Nc1c(C(=O)Nc2ccc(F)cc2)sc2nc(-c3ccco3)ccc12,-14,-2,45*,8,-5,2
CSc1ccc(/C=N/N2CCN(Cc3ccc(Cl)cc3)CC2)cc1,3,1,55*,-15,-1,1
C=CCN1[C@@H](C)[C@@H](c2ccccc2)Oc2c(Cl)cccc2S1(=O)=O,.,.,.,.,.,-1
CC(=O)c1cccc(NC(=O)N2CCCC2C(=O)Nc2c(C)cccc2C)c1 (stereo not drawn),-4,-4,37*,-1,-4,-1
COC(=O)c1cccc2c1-c1ccccc1/C2=N/O,-15,-5,18,-5,5.5*,1
O=C(CN1N=C(c2ccccc2)CCC1=O)NCCN1CCc2ccccc2C1,-2,0,13,-2,4.6*,0

# Source: PubChem (several laboratories)
